In data set [1] the test system is MDA-MB-231. Nature of the data set: Induction of apoptosis in human MDA-MB-231 cells assessed as late apoptotic cells at 0.03 uM after 48 hrs by annexin V-FITC/propidium iodide staining-based flow cytometric analysis (reference value: 4.25%). The data set is classed as functional.
For data set [2], the system named is MDA-MB-231. In words: Induction of apoptosis in human MDA-MB-231 cells assessed as late apoptotic cells at 0.1 uM after 48 hrs by annexin V-FITC/propidium iodide staining-based flow cytometric analysis (reference value: 4.25%). The data set is classed as functional. For orientation: A flow cytometer gives signals particle by particle.
Data set [3] relates to MDA-MB-231. Nature of the data set: Induction of apoptosis in human MDA-MB-231 cells assessed as viable cells at 0.1 uM after 48 hrs by annexin V-FITC/propidium iodide staining-based flow cytometric analysis (reference value: 94.4%). The data set is classed as functional. The settings on record: MDA-MB-231, 48 h, read-out: Activity.
For data set [4], the system named is MDA-MB-231. Nature of the data set: Inhibition of MEK phosphorylation in human MDA-MB-231 cells at 0.001 to 1 uM after 20 hrs by Western blot analysis. It counts as cell-based. Put shortly: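 MDA-MB-231 cells exposed to a concentration series for 20 h at 37 °C, then washed in ice-cold saline and lysed in RIPA buffer with protease cocktail. Lysates were cleared at 12 000 rpm for 10 min at 4 °C and protein measured by Bradford. Equal protein was run on SDS-PAGE, transferred to PVDF and immunoblotted for phospho-proteins.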

Data set [5] deals with MDA-MB-231. Nature of the data set: Antiproliferative activity against human MDA-MB-231 cells assessed as inhibition of colony formation at >0.01 uM after 12 days by crystal violet staining-based assay. The data set is classed as functional, cell-based. Put shortly: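 MDA-MB-231 cells plated at 5000 per well and treated the next day with vehicle or compound, medium refreshed every 4 days; after 12 days, colonies fixed in methanol, crystal violet stained and photographed.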

Data set [6] is described as follows: Tmax in Sprague-Dawley rat at 10 mg/kg, po by LC/MS analysis. The arrangement: dose 10 mg/kg, route oral. The settings on record: in vivo. The data set is classed as ADME, organism-based. The method in brief:
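Male Sprague-Dawley rats fitted with jugular vein catheters and fasted overnight, then given a single 10 mg/kg oral gavage dose; n=5. Serial blood samples were spun at once to plasma and analysed by LC-MS/MS. Noncompartmental parameters were fitted.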

Data set [7] has as its target Proto-oncogene tyrosine-protein kinase Src (Homo sapiens, UniProt P12931).
The target of data set [8] is Tyrosine-protein kinase Yes (Homo sapiens, UniProt P07947). Nature of the data set: Inhibition of human Yes. The method in brief: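 Recombinant human kinase assayed in Eurofins KinaseProfiler panel; IC50 reported as mean of two independent experiments.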
Sequence of Tyrosine-protein kinase Yes (P07947 whole entry): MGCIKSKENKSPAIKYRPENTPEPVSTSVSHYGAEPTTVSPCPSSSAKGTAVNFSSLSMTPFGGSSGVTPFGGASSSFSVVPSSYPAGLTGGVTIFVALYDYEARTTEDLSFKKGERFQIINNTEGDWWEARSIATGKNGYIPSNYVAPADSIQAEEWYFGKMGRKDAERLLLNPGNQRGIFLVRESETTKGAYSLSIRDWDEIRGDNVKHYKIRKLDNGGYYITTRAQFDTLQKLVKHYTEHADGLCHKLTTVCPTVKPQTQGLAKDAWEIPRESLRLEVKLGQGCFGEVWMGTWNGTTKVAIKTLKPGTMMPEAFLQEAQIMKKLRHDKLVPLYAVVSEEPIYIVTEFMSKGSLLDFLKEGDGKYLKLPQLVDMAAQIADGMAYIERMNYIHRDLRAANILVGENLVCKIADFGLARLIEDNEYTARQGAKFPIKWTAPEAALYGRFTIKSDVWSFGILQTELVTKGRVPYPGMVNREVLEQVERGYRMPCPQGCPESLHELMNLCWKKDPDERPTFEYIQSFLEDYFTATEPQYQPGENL
The next data set concerns the target Focal adhesion kinase 1 (Homo sapiens, UniProt Q05397). Nature of the data set: Inhibition of human FAK. The method in brief: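 Recombinant human protein kinases screened through the Eurofins KinaseProfiler service. IC50 values are means of two independent experiments.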
A further data set relates to MCF7. In words: Cytotoxicity against human MCF7 cells assessed as cell viability after 72 hrs by MTT assay. The settings on record: MCF7, 72 h. The data set is classed as functional, cell-based. Background: Tetrazolium assays rely on reduction of a dye to a coloured formazan, in cell work by metabolically active cells.
In data set [9] the test system is MDA-MB-231. In words: Induction of apoptosis in human MDA-MB-231 cells assessed as late apoptotic cells at 0.1 uM after 24 hrs by annexin V-FITC/propidium iodide staining-based flow cytometric analysis (reference value: 2.67%). The data set is classed as functional.
The test system of data set [10] is MDA-MB-231. Nature of the data set: Induction of apoptosis in human MDA-MB-231 cells assessed as early apoptotic cells at 0.03 uM after 48 hrs by annexin V-FITC/propidium iodide staining-based flow cytometric analysis (reference value: […]). It counts as functional.

pIC50: −log10 of the molar value. Active and inactive are the calls of the source. No cut-off for these calls is given here.

Sequence of Proto-oncogene tyrosine-protein kinase Src (P12931 2-536 limits assumed): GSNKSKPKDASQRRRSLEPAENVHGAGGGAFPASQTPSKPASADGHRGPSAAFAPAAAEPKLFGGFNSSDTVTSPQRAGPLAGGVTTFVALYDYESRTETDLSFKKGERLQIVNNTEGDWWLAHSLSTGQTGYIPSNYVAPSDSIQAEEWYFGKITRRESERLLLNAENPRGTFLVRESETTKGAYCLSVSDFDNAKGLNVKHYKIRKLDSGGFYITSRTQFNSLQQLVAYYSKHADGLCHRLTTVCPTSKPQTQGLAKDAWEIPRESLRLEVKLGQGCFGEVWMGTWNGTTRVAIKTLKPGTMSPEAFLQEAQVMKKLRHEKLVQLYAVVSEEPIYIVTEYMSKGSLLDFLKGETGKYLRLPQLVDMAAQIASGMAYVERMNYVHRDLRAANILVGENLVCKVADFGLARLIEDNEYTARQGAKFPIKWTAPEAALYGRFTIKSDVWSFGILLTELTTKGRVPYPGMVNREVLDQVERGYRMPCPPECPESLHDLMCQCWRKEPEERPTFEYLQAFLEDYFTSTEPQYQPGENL
Sequence of Focal adhesion kinase 1 (Q05397 whole entry): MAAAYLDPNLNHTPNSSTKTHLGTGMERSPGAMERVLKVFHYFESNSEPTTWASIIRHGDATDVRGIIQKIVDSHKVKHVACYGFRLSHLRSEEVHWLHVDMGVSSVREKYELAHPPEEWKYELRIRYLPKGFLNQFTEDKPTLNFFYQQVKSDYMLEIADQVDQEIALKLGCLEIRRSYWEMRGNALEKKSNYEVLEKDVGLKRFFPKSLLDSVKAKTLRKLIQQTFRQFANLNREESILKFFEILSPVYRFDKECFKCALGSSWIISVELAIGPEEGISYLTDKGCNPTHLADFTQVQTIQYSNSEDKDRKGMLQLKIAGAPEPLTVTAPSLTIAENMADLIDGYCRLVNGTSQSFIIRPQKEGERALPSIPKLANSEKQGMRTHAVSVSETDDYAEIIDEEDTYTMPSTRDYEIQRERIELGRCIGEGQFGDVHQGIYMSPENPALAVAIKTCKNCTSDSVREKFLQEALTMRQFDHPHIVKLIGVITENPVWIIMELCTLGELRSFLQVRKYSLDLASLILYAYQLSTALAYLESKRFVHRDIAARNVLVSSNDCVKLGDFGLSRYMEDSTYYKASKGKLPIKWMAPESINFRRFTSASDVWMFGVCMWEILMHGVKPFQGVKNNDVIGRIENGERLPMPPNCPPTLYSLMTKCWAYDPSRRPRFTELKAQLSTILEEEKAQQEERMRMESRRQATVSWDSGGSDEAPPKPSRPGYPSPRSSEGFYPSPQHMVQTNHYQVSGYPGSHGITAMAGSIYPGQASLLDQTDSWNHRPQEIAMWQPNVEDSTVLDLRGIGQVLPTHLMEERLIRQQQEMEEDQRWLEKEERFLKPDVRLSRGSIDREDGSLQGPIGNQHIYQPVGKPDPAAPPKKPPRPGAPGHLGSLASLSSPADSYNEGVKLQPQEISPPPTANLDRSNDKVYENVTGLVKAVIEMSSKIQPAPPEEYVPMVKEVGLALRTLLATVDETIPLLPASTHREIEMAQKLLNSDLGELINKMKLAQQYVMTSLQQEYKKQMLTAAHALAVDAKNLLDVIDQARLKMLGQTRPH

As a reminder, the Tmax is the time at which the peak concentration occurs. A word on the pIC50: it is −log10 of the IC50, conventionally taken in molar units. Consider `CCn1nc(C#Cc2cc(C(=O)Nc3ccc(CN4CCN(C)CC4)c(C(F)(F)F)c3)ccc2C)c2c(N)ncnc21`, for which the Activity in the data set on MDA-MB-231 [1] came to 4.85%; in the data set with MDA-MB-231 [2] it was 15.9%; in the data set with MDA-MB-231 [9] it was 10.4%; in the data set on MDA-MB-231 [10] it was 3.23%. The viability at 0.1 µM with MDA-MB-231 [3] came to 69.2%. In addition, the inhibition result with MDA-MB-231 [4] and in the data set on MDA-MB-231 [5] was “Active” each time. Also, in [6], the Tmax was 12 h. The pIC50 in data set [7] was 9.05; in [8] it was 9.10; at Focal adhesion kinase 1, below 5.00; with MCF7, 5.14.

These data come from ChEMBL document CHEMBL3425429.
